In ChEMBL document CHEMBL1152964, “Bicyclic cyanothiazolidines as novel dipeptidyl peptidase 4 inhibitors” (Bioorg Med Chem Lett, 2009):

What follows are compounds tested against T1, Prolyl endopeptidase FAP (Homo sapiens, UniProt Q12884) (assay: Inhibition of human recombinant FAP expressed in Sf9 cells by fluorescence assay).
T1 sequence (Q12884 whole entry): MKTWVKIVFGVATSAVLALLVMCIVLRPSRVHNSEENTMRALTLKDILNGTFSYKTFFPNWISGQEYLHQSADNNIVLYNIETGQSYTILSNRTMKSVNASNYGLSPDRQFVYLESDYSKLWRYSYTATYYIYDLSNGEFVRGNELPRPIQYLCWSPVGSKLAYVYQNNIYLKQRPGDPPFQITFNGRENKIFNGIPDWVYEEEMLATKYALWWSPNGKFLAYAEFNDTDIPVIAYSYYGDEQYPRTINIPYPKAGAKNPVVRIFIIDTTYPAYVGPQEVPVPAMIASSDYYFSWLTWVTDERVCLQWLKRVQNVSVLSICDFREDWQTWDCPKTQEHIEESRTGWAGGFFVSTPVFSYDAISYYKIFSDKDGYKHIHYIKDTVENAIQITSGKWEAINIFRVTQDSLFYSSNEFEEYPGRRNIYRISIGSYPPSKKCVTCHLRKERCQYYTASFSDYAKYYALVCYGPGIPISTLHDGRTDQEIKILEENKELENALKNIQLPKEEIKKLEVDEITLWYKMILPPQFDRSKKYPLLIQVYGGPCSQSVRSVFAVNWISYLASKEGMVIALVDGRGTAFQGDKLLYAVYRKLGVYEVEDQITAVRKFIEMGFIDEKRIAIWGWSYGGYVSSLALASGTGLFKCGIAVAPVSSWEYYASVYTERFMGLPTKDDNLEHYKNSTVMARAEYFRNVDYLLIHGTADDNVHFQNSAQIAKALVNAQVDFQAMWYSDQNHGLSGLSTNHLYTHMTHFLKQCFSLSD
Procedure, shortened: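 Recombinant human FAP, His-tagged, expressed in infected insect cells grown 48 h and purified by His-tag column. Enzyme preincubated with inhibitor (0.5 nM to 50 µM; dissolved in DMSO or 50 mM glycine pH 3.0) 10 min at 27 °C in 25 mM Tris pH 8. Ala-Pro AMC substrate was then added and AMC release read at ex 360/em 460 nm. IC50 was fitted by nonlinear regression.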

IC50 | SMILES
> 10 µM | N#C[C@@H]1CS[C@H]2C[C@](N)(CC3CCCCC3)C(=O)N12
> 10 µM | CC[C@@]1(N)C[C@@H]2SC[C@@H](C#N)N2C1=O
> 10 µM | CC(C)C[C@@]1(N)C[C@@H]2SC[C@@H](C#N)N2C1=O
> 10 µM | N#C[C@@H]1CS[C@H]2C[C@](N)(Cc3ccccc3)C(=O)N12
> 10 µM | CC[C@H](C)[C@@]1(N)C[C@@H]2SC[C@@H](C#N)N2C1=O
> 10 µM | CC(C)[C@@]1(N)C[C@@H]2SC[C@@H](C#N)N2C1=O

Continued, compound first:

SMILES | IC50
N#C[C@@H]1CS[C@H]2C[C@](N)(c3ccc(F)cc3)C(=O)N12 | > 10 µM
N#C[C@@H]1CS[C@H]2C[C@](N)(CCc3ccccc3)C(=O)N12 | > 10 µM
N#C[C@@H]1CS[C@H]2C[C@](N)(C3CCCC3)C(=O)N12 | > 10 µM
N#C[C@@H]1CS[C@H]2C[C@](N)(C3CCCCC3)C(=O)N12 | > 10 µM
N#C[C@@H]1CS[C@H]2C[C@](N)(c3ccccc3)C(=O)N12 | > 10 µM

Each compound was assayed against Dipeptidyl peptidase 4 (Homo sapiens, UniProt P27487) (assay: Inhibition of human recombinant DPP4 by fluorescence assay).
Sequence of Dipeptidyl peptidase 4 (P27487 whole entry): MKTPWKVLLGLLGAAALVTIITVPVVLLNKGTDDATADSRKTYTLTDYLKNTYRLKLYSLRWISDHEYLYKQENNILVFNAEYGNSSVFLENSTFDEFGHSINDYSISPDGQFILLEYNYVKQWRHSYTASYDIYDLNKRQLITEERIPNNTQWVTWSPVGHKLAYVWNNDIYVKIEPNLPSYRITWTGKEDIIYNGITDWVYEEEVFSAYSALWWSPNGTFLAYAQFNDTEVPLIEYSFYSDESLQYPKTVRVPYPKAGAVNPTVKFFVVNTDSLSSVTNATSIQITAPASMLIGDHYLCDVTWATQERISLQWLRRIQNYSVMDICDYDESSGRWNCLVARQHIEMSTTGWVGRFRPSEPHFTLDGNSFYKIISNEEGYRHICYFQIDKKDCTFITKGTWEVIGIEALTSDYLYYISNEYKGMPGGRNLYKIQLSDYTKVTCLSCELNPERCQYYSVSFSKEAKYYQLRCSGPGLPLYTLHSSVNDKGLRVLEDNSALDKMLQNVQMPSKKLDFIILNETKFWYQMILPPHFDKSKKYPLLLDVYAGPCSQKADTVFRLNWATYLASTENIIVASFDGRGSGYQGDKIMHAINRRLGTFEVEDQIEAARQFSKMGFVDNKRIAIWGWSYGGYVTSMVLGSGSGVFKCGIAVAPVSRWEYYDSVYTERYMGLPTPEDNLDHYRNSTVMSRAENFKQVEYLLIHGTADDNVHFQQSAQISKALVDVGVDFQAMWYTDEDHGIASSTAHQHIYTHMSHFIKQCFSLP

IC50 | SMILES
> 1.6 µM | N#C[C@@H]1CS[C@H]2CC[C@@H](N)C(=O)N12
> 16 µM | N#C[C@@H]1CS[C@H]2C[C@@H](NCCc3ccccc3)C(=O)N12
> 16 µM | N#C[C@@H]1CS[C@H]2C[C@@H](NC3CCCC3)C(=O)N12
> 1.6 µM | N#C[C@@H]1CS[C@H]2CC[C@H](N)C(=O)N12
